Screens as filed in PubChem.
In the library only some 2% were active in any assay of this set; here they are far more common.
L929 necroptosis – L929 zVAD cell death inhibition; L929 zVAD necroptosis rescue, ATP luminescence, 24 h; with zVAD 60 µM; viability rescue, % at 10 µM; hit rate 0.38% among 220,000; AID 1377;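 active = activation, scaled between plate controls, above about 75%, limit read from the data; inactive = activation under that limit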;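 note: 0% = zVAD with DMSO and 100% = DMSO alone without zVAD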
TNF necrop inh – inhibitors of TNF-alpha induced necroptosis in Jurkat FADD-/- cells; activation (protection from cell death), % at 10 µM; AID 463075; Jurkat FADD-/- TNF necroptosis rescue, ATP luminescence, 24 h; 0 = TNF only, 100 = no-TNF cells; hit rate 0.068% among 220,000;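 active = activation, meaning protection from cell death, of at least 50% relative to plate controls; inactive = activation below 50%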;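 note: necroptosis triggered by 40 ng/mL TNF-alpha added together with compound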
Hep lipid drop – modulators of hepatic lipid droplet formation; AML12 mouse hepatocytes, oleate lipid droplets, BODIPY imaging; inhibition, % at 6.5 µM; hit rate 0.4% among 240,000; AID 1656;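 active = lipid droplet intensity inhibited by at least 50%, with more than 500 cells counted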
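Material: mouse AML12 hepatocyte cell line, fixed after treatment; Timing: compound with oleate, overnight; Technique: high-content imaging of BODIPY-stained droplets and DAPI nuclei; Probe or stimulus: oleate, 100 µM final; Dosing: compound at 6.5 µM only.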
PfM18AAP inh-1 – blocks P. falciparum M18 aspartyl aminopeptidase; recombinant PfM18AAP, H-Glu-NHMec fluorogenic cleavage; hit rate 1.2% among 290,000; inhibition, % at 7.35 µM; AID 1822;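 active = inhibition above the campaign mean inhibition over all tested compounds plus 3 SD, cut at about 28% in these data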;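 note: 0% = plate median of test compound wells and 100% = 2 mM ZnCl2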
TbHK1 inh – blocks Trypanosoma brucei hexokinase 1 activity. recombinant TbHK1, G6PDH-coupled NADH A340. inhibition, % at 10 µM. hit rate 0.11% among 220,000;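 active = inhibition of 50% or more in the single-dose primary screen; inactive = inhibition below 50%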
RBBP9 inhibitor – human RBBP9 hydrolase inhibition. O75884. recombinant RBBP9, FP-Rh probe fluorescence polarization. inhibition, % at 7.94 µM. hit rate 0.2% among 220,000;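 active = inhibition above the campaign mean of all tested compounds plus 3 SD, cut at about 14% in these data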;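 note: plate controls were DMSO wells with RBBP9 for no effect and wells lacking RBBP9 protein for full effect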
Target sequence (O75884 whole entry, looked up): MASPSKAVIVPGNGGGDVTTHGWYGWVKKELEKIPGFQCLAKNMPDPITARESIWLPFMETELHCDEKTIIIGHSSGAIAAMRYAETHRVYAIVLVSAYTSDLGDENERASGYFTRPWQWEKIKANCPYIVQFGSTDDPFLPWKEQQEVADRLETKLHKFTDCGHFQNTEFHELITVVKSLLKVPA
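Test system: recombinant human RBBP9. Quantity: 2.5 µM RBBP9 dispensing solution, before mixing. Detection: FP readout at 525/598 nm. Reagent: Serine-hydrolase probe FP-Rh, 375 nM pre-mixing. Measure: % inhibition. Control set: DMSO-treated enzyme wells and wells lacking RBBP9. Buffer or medium: Tris-NaCl-Pluronic buffer, pH 8.0. Times: preincubation 30 min plus labeling 45 min at 25 °C.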
PfM18AAP inh-2 – PfM18AAP inhibition, confirmation. shares compounds with PfM18AAP inh-1. hit rate 28% among 2,400. recombinant PfM18AAP, H-Glu-NHMec fluorogenic cleavage. inhibition, % at 7.35 µM;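 active = mean inhibition over replicate wells above the hit cutoff set for the earlier primary screen, cut at about 29% in these data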;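 note: 0% = median of test compound wells and 100% = 2 mM ZnCl2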
CTSL1 confirm – Cathepsin L (human) inhibition, confirmation; shares compounds with PfM18AAP inh-1; purified cathepsin L1, Z-Leu-Arg-MCA fluorescence; inhibition, % at 5.96 µM; 2,400 tested, under 10 active; AID 2178;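 active = average inhibition across replicates above the hit cutoff set in the earlier primary screen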;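 note: 0% = median of test compound wells and 100% = Z-Phe-Ala-diazomethylketone 1 µM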
Target sequence (P07711 whole entry, looked up): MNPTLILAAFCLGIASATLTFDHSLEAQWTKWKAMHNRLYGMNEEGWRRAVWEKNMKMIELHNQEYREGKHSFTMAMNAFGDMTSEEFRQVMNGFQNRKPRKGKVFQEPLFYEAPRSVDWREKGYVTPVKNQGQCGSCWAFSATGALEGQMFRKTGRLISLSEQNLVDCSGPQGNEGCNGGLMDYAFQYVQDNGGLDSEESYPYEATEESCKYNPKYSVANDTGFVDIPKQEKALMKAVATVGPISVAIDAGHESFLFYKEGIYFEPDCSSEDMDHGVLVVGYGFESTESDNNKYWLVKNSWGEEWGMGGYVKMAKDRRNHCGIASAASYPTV
Starred values were filed as active, the others as inactive.

Screening C/C=C/C(=O)OCC(=O)Nc1cc(-c2cc(C)c(C)cc2C)nn1-c1ccccc1 returned L929 necroptosis 0, TNF necrop inh 2, Hep lipid drop 16, PfM18AAP inh-1 -2, TbHK1 inh -6 and RBBP9 inhibitor -6.
Screening Cc1cc(C)c(Nc2cc(S(=O)(=O)O)c(N)c3c2C(=O)c2ccccc2C3=O)c(C)c1 returned L929 necroptosis 0, TNF necrop inh -6, Hep lipid drop 31, PfM18AAP inh-1 4, TbHK1 inh 15 and RBBP9 inhibitor 7.
Screening NNc1nc2ccc(F)cc2s1 returned L929 necroptosis -1, TNF necrop inh -1, Hep lipid drop -1, PfM18AAP inh-1 37*, TbHK1 inh 33, RBBP9 inhibitor -4, PfM18AAP inh-2 29* and CTSL1 confirm 0.
`Cn1c(SCC(=O)c2ccc(O)c(O)c2)nnc1-c1ccccc1` gave PfM18AAP inh-1 48*, PfM18AAP inh-2 17 and CTSL1 confirm 3.
Screening O=C(NNc1ccc(F)cc1F)c1c(F)cccc1Cl returned L929 necroptosis 0, TNF necrop inh 0, Hep lipid drop 18, PfM18AAP inh-1 33*, TbHK1 inh 1, RBBP9 inhibitor -5, PfM18AAP inh-2 6 and CTSL1 confirm 2.
For Cc1ccc(N2C(=S)N=C(Nc3ccccc3C)C23CCOC(C)(C)C3)cc1 (stereo unspecified) the results were L929 necroptosis 0, TNF necrop inh -1, PfM18AAP inh-1 4, TbHK1 inh -3 and RBBP9 inhibitor -7.
Screening FC(F)(F)c1cccc(NC(=S)NNC(=S)Nc2ccc(Cl)cc2)c1 returned L929 necroptosis 64, TNF necrop inh 3, Hep lipid drop 4, PfM18AAP inh-1 14, TbHK1 inh -1 and RBBP9 inhibitor -5.
For O=C(N1CCOCC1)N1CCN(S(=O)(=O)N2CCOCC2)CC1 the results were L929 necroptosis 0, TNF necrop inh -1, Hep lipid drop 10, PfM18AAP inh-1 9, TbHK1 inh 5 and RBBP9 inhibitor -6.
Screening Cc1c(Cl)cccc1NC(=S)N1CCN(C(=O)C2CCCO2)CC1 (stereo unspecified) returned L929 necroptosis 0, TNF necrop inh 2, Hep lipid drop 18, PfM18AAP inh-1 -6, TbHK1 inh 4 and RBBP9 inhibitor 3.
For S=c1[nH]nc(COc2ccccc2)n1/N=C/c1ccccc1Br the results were Hep lipid drop -7, PfM18AAP inh-1 35*, PfM18AAP inh-2 9 and CTSL1 confirm 6.
CC(=O)/C(=N/Nc1cccc(C)c1)N1CCOCC1 was read as L929 necroptosis -1, TNF necrop inh -2, Hep lipid drop -11, PfM18AAP inh-1 42*, TbHK1 inh -29, RBBP9 inhibitor -5, PfM18AAP inh-2 -68 and CTSL1 confirm 27*.
Screening Cc1nc(SCC(=O)Nc2ccccc2Cl)oc1C returned Hep lipid drop -6 and PfM18AAP inh-1 -3.
For Cc1ccc(-c2nc(N/N=C/c3cccnc3)c3ccccc3n2)cc1 the results were L929 necroptosis -2, TNF necrop inh -12, Hep lipid drop -12, PfM18AAP inh-1 43*, TbHK1 inh -31, RBBP9 inhibitor -3, PfM18AAP inh-2 -33 and CTSL1 confirm 6.
For O=C(C/C=N\OCc1ccc([N+](=O)[O-])cc1)Nc1ccccc1 the results were L929 necroptosis 1, TNF necrop inh 2, Hep lipid drop 3, PfM18AAP inh-1 33*, TbHK1 inh -5, RBBP9 inhibitor 6, PfM18AAP inh-2 -33 and CTSL1 confirm -1.
`COc1ccc(-n2nnnc2SCC(=O)c2ccc(O)c(O)c2)cc1` gave L929 necroptosis 1, TNF necrop inh -2, Hep lipid drop -17, PfM18AAP inh-1 35*, TbHK1 inh -4, RBBP9 inhibitor -1, PfM18AAP inh-2 30* and CTSL1 confirm -4.
For CCc1nnc(NC(=O)CSc2nnc(CNC(=O)c3ccc(OC)c(OC)c3)o2)s1 the results were L929 necroptosis 1, TNF necrop inh 0, Hep lipid drop 4, PfM18AAP inh-1 42*, TbHK1 inh -1, RBBP9 inhibitor -2, PfM18AAP inh-2 -25 and CTSL1 confirm -4.
Screening O=C(NCC1CCCO1)C1CCCN(S(=O)(=O)c2ccc(Br)cc2)C1 (stereo unspecified) returned Hep lipid drop -2, PfM18AAP inh-1 32*, PfM18AAP inh-2 -52 and CTSL1 confirm -1.
`Cn1cc(C(=O)C(=O)NC2CCCCC2)c2ccccc21` gave Hep lipid drop 14 and PfM18AAP inh-1 6.
`COc1ccc(-n2c(=S)[nH]c3[nH]ncc3c2=O)cc1` gave L929 necroptosis 1, TNF necrop inh 1, Hep lipid drop -22, PfM18AAP inh-1 46*, TbHK1 inh -7, RBBP9 inhibitor 14, PfM18AAP inh-2 -12 and CTSL1 confirm -3.
For COc1ccc(/C=C2\CN(Cc3ccccc3)C/C(=C\c3ccc(OC)c(O)c3)C2=O)cc1O the results were Hep lipid drop -22, PfM18AAP inh-1 45*, PfM18AAP inh-2 3 and CTSL1 confirm -1.
Screening CCOC(=O)c1cc(-c2cccc(C(F)(F)F)c2)nc2nc(SC)[nH]c(=O)c12 returned TNF necrop inh -2, Hep lipid drop 12, PfM18AAP inh-1 3, TbHK1 inh -9 and RBBP9 inhibitor -7.
CCN(CC)CCN(C(=O)Cn1nnc(-c2ccc(C)o2)n1)C(C(=O)NC1CCCC1)c1ccc(F)cc1 (stereo unspecified) was read as Hep lipid drop -2 and PfM18AAP inh-1 1.
Cc1cccc(NC(=O)CSc2nc3[nH]ncc3c(=O)[nH]2)c1C was read as L929 necroptosis 0, TNF necrop inh 2, Hep lipid drop -11, PfM18AAP inh-1 42*, TbHK1 inh 0, RBBP9 inhibitor -10, PfM18AAP inh-2 28 and CTSL1 confirm -4.
For O=C(Cc1cccc2ccccc12)Nc1ccccc1C(=O)O the results were L929 necroptosis 1, TNF necrop inh 2, Hep lipid drop -2, PfM18AAP inh-1 -8, TbHK1 inh 2 and RBBP9 inhibitor 3.
Cn1cc(P(=O)(N2CCOCC2)N2CCOCC2)cc1P(=S)(N1CCOCC1)N1CCOCC1 was read as L929 necroptosis 0, TNF necrop inh 0, Hep lipid drop 24, PfM18AAP inh-1 37*, TbHK1 inh 12, RBBP9 inhibitor -9, PfM18AAP inh-2 -18 and CTSL1 confirm 7.
For CN1CCN(C(=S)NC(=O)c2ccc(S(=O)(=O)N3CCOCC3)cc2)CC1 the results were L929 necroptosis 0, TNF necrop inh 1, Hep lipid drop 2, PfM18AAP inh-1 45*, TbHK1 inh -1, RBBP9 inhibitor 14, PfM18AAP inh-2 15 and CTSL1 confirm 2.
O=C1/C(=C\c2cccc(O)c2)SC(=S)N1Cc1ccccc1 was read as Hep lipid drop -3 and PfM18AAP inh-1 -5.
Screening CCC(=O)NC1=C(NC(C)c2ccccc2)C(=O)c2ccccc2C1=O (stereo unspecified) returned L929 necroptosis 0, TNF necrop inh -1, Hep lipid drop 6, PfM18AAP inh-1 -8, TbHK1 inh -9 and RBBP9 inhibitor -10.
COCCCNc1nc2c([nH]1)c(=O)[nH]c(=O)n2C was read as L929 necroptosis 0, TNF necrop inh 1, PfM18AAP inh-1 23, TbHK1 inh 10 and RBBP9 inhibitor -2.
